# Calls of active or inactive are those of the source. The calls are words filed in the database; no cut-off is given here.
# Key:
# [1] = test system: A549; assay: Induction of apoptosis in human A549 cells assessed as viable cells at 5 uM incubated for 24 hrs by annexin V FITC and PI staining based flow cytometry (reference value: 95.7%); format: functional; settings: A549, 24 h, read-out: Activity
# [2] = test system: A549; assay: Induction of apoptosis in human A549 cells assessed as necrotic cells at 5 uM incubated for 24 hrs by annexin V FITC and PI staining based flow cytometry (reference value: 2.43%); format: functional
# [3] = test system: A549; assay: Induction of apoptosis in human A549 cells assessed as early apoptotic cells at 5 uM incubated for 24 hrs by annexin V FITC and PI staining based flow cytometry (reference value: 0.53%); format: functional
# [4] = test system: A549; assay: Induction of apoptosis in human A549 cells assessed as increase in caspase 9 activity incubated for 24 hrs by colorimetry; format: functional, cell-based
# Summary of the method: (§1)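 A549 cells were plated at 3 × 10^5/well and cultured 12 h, then treated with various concentrations for 24 h. Cells were lysed on ice for 60 min. Lysate containing 200 μg protein was incubated with caspase-3, -8 or -9 colorimetric substrate at 37 °C for 4 h in the dark, and A405 was read. Activation = (treated − blank)/(control − blank). Mean ± SD, ≥3 experiments.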
# [5] = test system: A549; assay: Induction of apoptosis in human A549 cells assessed as late apoptotic cells at 50 uM incubated for 24 hrs by annexin V FITC and PI staining based flow cytometry (reference value: 1.32%); format: functional
# [6] = test system: A549; assay: Induction of apoptosis in human A549 cells assessed as downregulation of Akt protein expression at 10 uM by Western blot analysis; format: functional, cell-based; settings: TDE = time-dependent effect
# Summary of the method: (§2)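 A549 cells were exposed to 10 μM for different times and lysed in RIPA buffer with 1 mM PMSF. Protein (20 μg) was separated on 8-12% SDS-PAGE and transferred to PVDF. Membranes were blocked in 5% milk and incubated with primary antibodies overnight at 4 °C, then with anti-rabbit secondary. Bands were quantified by densitometry. Mean ± SD, ≥3 experiments.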
# [7] = test system: A549; assay: Induction of apoptosis in human A549 cells assessed as compromised cell membrane boundaries at 5 to 20 uM incubated for 24 hrs by PI staining based fluorescence microscopy; format: functional
# Summary of the method: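 A549 cells were plated at 3 × 10^5/well and cultured 12 h, then exposed to various concentrations for 24 h. Morphology was observed by microscopy. AO-EB stain (1 mg/mL each, in PBS) was applied for 10 min at room temperature in the dark. Harvested cells were stained with PI for 15 min at room temperature in the dark, then washed. Both stains were examined by fluorescence microscopy.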
# [8] = test system: A549; assay: Induction of apoptosis in human A549 cells assessed as upregulation of Cyt c protein expression incubated for 24 hrs by Western blot analysis; format: functional, cell-based
# Summary of the method: as §2, with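 “treated with various concentrations” for “exposed to 10 μM”, “24 h” for “different times”, “resolved” for “separated”, “probed” for “incubated”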
# [9] = test system: A549; assay: Induction of apoptosis in human A549 cells assessed as upregulation of p21 protein expression at 10 uM by Western blot analysis; format: functional, cell-based; settings: TDE = time-dependent effect; summary of the method: as §2
# [10] = test system: A549; assay: Induction of apoptosis in human A549 cells assessed as viable cells at 25 uM incubated for 24 hrs by annexin V FITC and PI staining based flow cytometry (reference value: 95.7%); format: functional; settings: A549, 24 h, read-out: Activity
# [11] = test system: A549; assay: Induction of apoptosis in human A549 cells assessed as increase in caspase 3 activity at 100 uM incubated for 24 hrs by colorimetry relative to control; format: functional; summary of the method: as §1
# [12] = test system: A549; assay: Induction of apoptosis in human A549 cells assessed as downregulation of Bcl2 protein expression incubated for 24 hrs by Western blot analysis; format: functional, cell-based
# Summary of the method: as §2, with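 “treated with various concentrations” for “exposed to 10 μM”, “24 h” for “different times”, “resolved” for “separated”, “probed” for “incubated”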
# [13] = test system: A549; assay: Induction of apoptosis in human A549 cells assessed as downregulation of Akt protein expression incubated for 24 hrs by Western blot analysis; format: functional, cell-based
# Summary of the method: as §2, with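 “treated with various concentrations” for “exposed to 10 μM”, “24 h” for “different times”, “resolved” for “separated”, “probed” for “incubated”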
# [14] = test system: A549; assay: Induction of apoptosis in human A549 cells assessed as viable cells at 50 uM incubated for 24 hrs by annexin V FITC and PI staining based flow cytometry (reference value: 95.7%); format: functional; settings: A549, 24 h, read-out: Activity
# [15] = test system: A549; assay: Induction of apoptosis in human A549 cells assessed as downregulation of 5-Lox protein expression incubated for 24 hrs by Western blot analysis; format: functional, cell-based
# Summary of the method: as §2, with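 “treated with various concentrations” for “exposed to 10 μM”, “24 h” for “different times”, “resolved” for “separated”, “probed” for “incubated”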
# [16] = test system: A549; assay: Induction of apoptosis in human A549 cells assessed as early apoptotic cells at 25 uM incubated for 24 hrs by annexin V FITC and PI staining based flow cytometry (reference value: 0.53%); format: functional
# [17] = test system: A549; assay: Inhibition of colony formation in human A549 cells cultured in plate assessed as decrease in size and number of colonies formed incubated for 10 days by crystal violet staining based fluorescence microscopy; format: functional, cell-based
# Summary of the method: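 Log-phase A549 cells were seeded at 1 × 10^3/well and cultured 24 h. Medium containing various concentrations was added and cells were grown 10 days. Colonies were fixed in 4% paraformaldehyde for 30 min, stained with 0.1% crystal violet and imaged by microscopy. Colony percentage was calculated relative to control colonies. Mean ± SD, ≥3 experiments.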
# [18] = test system: A549; assay: Induction of apoptosis in human A549 cells assessed as necrotic cells at 25 uM incubated for 24 hrs by annexin V FITC and PI staining based flow cytometry (reference value: 2.43%); format: functional
# [19] = test system: A549; assay: Induction of apoptosis in human A549 cells assessed as upregulation of p53 protein expression at 10 uM by Western blot analysis; format: functional, cell-based; settings: TDE = time-dependent effect; summary of the method: as §2
# [20] = test system: A549; assay: Induction of apoptosis in human A549 cells assessed as early apoptotic cells at 50 uM incubated for 24 hrs by annexin V FITC and PI staining based flow cytometry (reference value: 0.53%); format: functional
# [21] = test system: A549; assay: Induction of ROS production in human A549 cells incubated for 24 hrs by DCFH-DA staining based fluorescence microscopy; format: functional, cell-based
# Summary of the method: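 A549 cells were plated at 3 × 10^5/well and cultured 12 h, then treated with various concentrations for 24 h. They were washed in serum-free medium and loaded with DCFH-DA (10 μM) for 20 min at 37 °C in the dark. DCF fluorescence was imaged by fluorescence microscopy.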
# [22] = test system: A549; assay: Induction of apoptosis in human A549 cells assessed as downregulation of MDM2 protein expression incubated for 24 hrs by Western blot analysis; format: functional, cell-based
# Summary of the method: as §2, with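 “treated with various concentrations” for “exposed to 10 μM”, “24 h” for “different times”, “resolved” for “separated”, “probed” for “incubated”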
# [23] = test system: NCI-H1299; assay: Antiproliferative activity against human H1299 cells assessed as reduction in cell proliferation incubated for 48 hrs by MTT assay; format: functional, cell-based; settings: NCI-H1299, 48 h
# Summary of the method: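 Log-phase cells were plated at 5 × 10^3/well in RPMI-1640 with 10% FBS and cultured 24 h. Compounds were added at graded concentrations (DMSO <0.1%) for 48 h. MTT (5 mg/mL) was added for about 4 h, formazan was dissolved in DMSO and A490 was read. IC50 was calculated from ≥3 independent experiments and reported as mean ± SD. Chrysin served as positive control.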
# [24] = test system: A549; assay: Induction of apoptosis in human A549 cells incubated for 24 hrs by annexin V FITC and PI staining based flow cytometry; format: functional, cell-based
smiles,measurement,setting,value
CN1C(=O)C2(C(C#N)=C(N)Oc3cc4oc(-c5ccccc5)cc(=O)c4c(O)c32)c2cc(Br)ccc21 (centres undefined),viability at 5 µM,[1],85%
same,Activity,[2],0.732%
same,Activity,[3],6.53%
same,Activity,[4],Dose-dependent effect
same,Activity,[5],24.8%
same,inhibition,[6],Tde
same,Activity,[7],Active
same,Activity,[8],Dose-dependent effect
same,Activity,[9],Tde
same,viability at 25 µM,[10],73.5%
same,fold change (FC),[11],5.24
same,inhibition,[12],Dose-dependent effect
same,inhibition,[13],Dose-dependent effect
same,viability at 50 µM,[14],59.8%
same,inhibition,[15],Dose-dependent effect
same,Activity,[16],9.8%
same,inhibition,[17],Dose-dependent effect
same,Activity,[18],2.97%
same,Activity,[19],Tde
same,Activity,[20],9.33%
same,Activity,[21],Dose-dependent effect
same,inhibition,[22],Dose-dependent effect
same,IC50,[23],7.61 µM
same,Activity,[24],Dose-dependent effect

# Source: ChEMBL document CHEMBL4304827, “Design, synthesis and evaluation of structurally diverse chrysin-chromene-spirooxindole hybrids as anticancer agents” (Bioorg Med Chem, 2019)
